Experiments:
[1] = target: T1, Pyruvate kinase (Leishmania mexicana) (UniProt Q27686); assay: Inhibition of Leishmania mexicana pyruvate kinase assessed as enzyme residual activity at 5 mM
T1 sequence (whole entry): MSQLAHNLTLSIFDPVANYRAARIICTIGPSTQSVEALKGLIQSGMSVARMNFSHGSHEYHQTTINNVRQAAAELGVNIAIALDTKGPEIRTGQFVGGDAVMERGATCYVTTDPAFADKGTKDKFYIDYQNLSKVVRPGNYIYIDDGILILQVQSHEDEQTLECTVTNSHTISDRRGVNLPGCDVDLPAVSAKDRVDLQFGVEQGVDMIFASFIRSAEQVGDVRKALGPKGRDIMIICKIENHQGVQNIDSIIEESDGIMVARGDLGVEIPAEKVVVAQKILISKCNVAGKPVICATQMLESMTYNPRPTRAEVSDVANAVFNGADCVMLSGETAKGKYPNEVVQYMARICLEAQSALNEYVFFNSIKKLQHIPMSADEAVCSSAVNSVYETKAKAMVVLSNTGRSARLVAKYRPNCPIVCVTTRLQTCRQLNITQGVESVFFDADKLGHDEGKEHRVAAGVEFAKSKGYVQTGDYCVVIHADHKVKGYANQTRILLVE

[2] = target: T2, ATP-dependent 6-phosphofructokinase (Trypanosoma brucei) (UniProt O15648); assay: Inhibition of Trypanosoma brucei phosphofructokinase assessed as enzyme residual activity at 5 mM
T2 sequence (whole entry): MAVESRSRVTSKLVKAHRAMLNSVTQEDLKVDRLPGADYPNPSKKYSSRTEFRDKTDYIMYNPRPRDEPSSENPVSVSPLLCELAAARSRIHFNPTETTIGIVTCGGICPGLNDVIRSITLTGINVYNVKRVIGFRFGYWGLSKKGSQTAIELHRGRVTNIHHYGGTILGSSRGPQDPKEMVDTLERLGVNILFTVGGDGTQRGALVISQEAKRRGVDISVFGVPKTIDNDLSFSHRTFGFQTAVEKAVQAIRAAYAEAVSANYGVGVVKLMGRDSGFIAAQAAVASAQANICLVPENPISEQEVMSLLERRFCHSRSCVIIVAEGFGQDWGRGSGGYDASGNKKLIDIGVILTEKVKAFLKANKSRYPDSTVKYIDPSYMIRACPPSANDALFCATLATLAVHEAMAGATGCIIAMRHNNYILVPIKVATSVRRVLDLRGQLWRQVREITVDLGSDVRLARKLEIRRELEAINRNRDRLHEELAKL

Pyruvate kinase = target: T3, Pyruvate kinase (Leishmania mexicana, UniProt Q27686); assay: Inhibition of Leishmania mexicana pyruvate kinase
T3 sequence (Q27686 whole entry): T1 sequence (whole entry)

[3] = target: T2, ATP-dependent 6-phosphofructokinase (Trypanosoma brucei); assay: Inhibition of Trypanosoma brucei phosphofructokinase assessed as enzyme residual activity at 1 mM
Trypanosoma brucei = assay: Antiparasitic activity against Trypanosoma brucei strain 427; format: functional; conditions: read-out: ED50 (the source's name)
In short: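 Cultured bloodstream-form Trypanosoma brucei brucei strain 427 exposed to compounds in vitro; ED50 reported.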

[4] = target: T4, ATP-dependent 6-phosphofructokinase (Trypanosoma brucei, UniProt O15648); assay: Inhibition of Trypanosoma brucei phosphofructokinase
T4 sequence (O15648 whole entry): T2 sequence (whole entry)

| Structure (SMILES) | Activity [1] | Activity [2] | further results |
| --- | --- | --- | --- |
| O=C(Nc1ccc([N+](=O)[O-])cc1)[C@H]1O[C@H](CNC2CCCCCC2)[C@@H](O)[C@@H]1O | 12.5% |  |  |
| C[C@H](NC[C@H]1O[C@H](CO)[C@@H](O)[C@@H]1O)c1ccc(F)cc1 | 36% |  |  |
| C[C@@H](NC[C@H]1O[C@H](CO)[C@@H](O)[C@@H]1O)c1ccc(Cl)cc1 | 84% |  |  |
| CC(C)C[C@H](CO)NC[C@H]1O[C@H](CO)[C@@H](O)[C@@H]1O | 86% | 52% |  |
| OC[C@H]1O[C@H](CNCc2ccc(F)cc2)[C@@H](O)[C@@H]1O | 107% | 59% |  |
| C[C@H](NC[C@H]1O[C@H](CO)[C@@H](O)[C@@H]1O)c1ccc2ccccc2c1 | 30% |  | IC50 (Pyruvate kinase): 1500 µM |
| O=C(Nc1ccc([N+](=O)[O-])cc1)[C@H]1O[C@H](CNCc2ccc(Cl)c(Cl)c2)[C@@H](O)[C@@H]1O |  |  | Activity [3]: 0.8% |
| OC[C@H]1O[C@H](CNC2CCCCCCC2)[C@@H](O)[C@@H]1O | 57% | 64% |  |
| CC(CCCC(C)(C)O)NC[C@H]1O[C@H](CO)[C@@H](O)[C@@H]1O (stereo partly drawn) | 125% | 58% |  |
| O=C(Nc1cccc([N+](=O)[O-])c1)[C@H]1O[C@H](CNC2CCCCCC2)[C@@H](O)[C@@H]1O | 7.6% |  | IC50 (Pyruvate kinase): 53 µM |
| OC[C@H]1O[C@H](CNC2CCc3ccccc32)[C@@H](O)[C@@H]1O (stereo partly drawn) | 86% | 41% |  |
| C[C@@H](NC[C@H]1O[C@H](CO)[C@@H](O)[C@@H]1O)c1ccc(F)cc1 | 53% |  |  |
| CCCCCCNC[C@H]1O[C@H](CO)[C@@H](O)[C@@H]1O | 40% |  | EC50 (Trypanosoma brucei): 400 µM |
| CC[C@@H](C)NC[C@H]1O[C@H](CO)[C@@H](O)[C@@H]1O | 28% |  |  |
| Cc1ccc(CNC[C@H]2O[C@H](CO)[C@@H](O)[C@@H]2O)cc1C | 85% | 59% |  |
| O=C(NC1CCCCCC1)[C@H]1O[C@H](CNC2CCCCCC2)[C@@H](O)[C@@H]1O | 1.9% |  | IC50 (Pyruvate kinase): 26 µM |
| Cc1ccc(CNC[C@H]2O[C@H](CO)[C@@H](O)[C@@H]2O)c(C)c1 | 103% | 87% |  |
| OCC(Cc1ccccc1)NC[C@H]1O[C@H](CO)[C@@H](O)[C@@H]1O (stereo partly drawn) | 59% | 47% |  |
| CC(CCc1ccccc1)NC[C@H]1O[C@H](CO)[C@@H](O)[C@@H]1O (stereo partly drawn) | 95% | 73% |  |
| O=C(NCc1ccccc1)[C@H]1O[C@H](CNC2CCCCCC2)[C@@H](O)[C@@H]1O | 11.5% |  |  |
| OC[C@H](Cc1ccccc1)NC[C@H]1O[C@H](CO)[C@@H](O)[C@@H]1O | 72% | 83% |  |
| CC(C)C[C@@H](CO)NC[C@H]1O[C@H](CO)[C@@H](O)[C@@H]1O | 73% | 64% |  |

| Structure (SMILES) | Activity [1] | Activity [2] | further results |
| --- | --- | --- | --- |
| OC[C@H]1O[C@H](CN[C@H]2C[C@@H]3CC[C@@H]2C3)[C@@H](O)[C@@H]1O | 19% | 40% | IC50 (Pyruvate kinase): 1500 µM |
| CC(C)CCCC(C)NC[C@H]1O[C@H](CO)[C@@H](O)[C@@H]1O (stereo partly drawn) | 80% | 87% |  |
| OC[C@H]1O[C@H](CNCc2ccccc2F)[C@@H](O)[C@@H]1O | 42% | 63% |  |
| Cc1ccc(C)c(CNC[C@H]2O[C@H](CO)[C@@H](O)[C@@H]2O)c1 |  | 69% |  |
| C[C@H](NC[C@H]1O[C@H](CO)[C@@H](O)[C@@H]1O)c1ccc(Cl)cc1 | 58% |  |  |
| C[C@@H](NC[C@H]1O[C@H](CO)[C@@H](O)[C@@H]1O)c1ccc2ccccc2c1 | 34% | 33% | IC50 (Pyruvate kinase): 1500 µM |
| OC[C@H]1O[C@H](CNCc2cccc(Cl)c2)[C@@H](O)[C@@H]1O | 88% | 85% |  |
| Cc1cccc(CNC[C@H]2O[C@H](CO)[C@@H](O)[C@@H]2O)c1 | 89% | 61% |  |
| OC[C@H]1O[C@H](CN[C@@H]2c3ccccc3C[C@@H]2O)[C@@H](O)[C@@H]1O | 60% | 57% |  |
| OC[C@H]1O[C@H](CNC2CCCC2)[C@@H](O)[C@@H]1O | 52% | 87% | IC50 (Pyruvate kinase): 4100 µM |
| CC(C)[C@H](C)NC[C@H]1O[C@H](CO)[C@@H](O)[C@@H]1O | 26% | 49% | IC50 (Pyruvate kinase): 2300 µM |
| C=CCNC(=O)[C@H]1O[C@H](CNC2CCCCCC2)[C@@H](O)[C@@H]1O | 19.1% |  |  |
| OC[C@H]1O[C@H](CNC2CCCCCC2)[C@@H](O)[C@@H]1O | 19% | 63% | IC50 (Pyruvate kinase): 71 µM; EC50 (Trypanosoma brucei): 1880 µM |
| COc1ccc([C@H](C)NC[C@H]2O[C@H](CO)[C@@H](O)[C@@H]2O)cc1 | 22% |  | IC50 (Pyruvate kinase): 3500 µM |
| CCCC(C)NC[C@H]1O[C@H](CO)[C@@H](O)[C@@H]1O (stereo partly drawn) | 26% | 70% | IC50 (Pyruvate kinase): 2500 µM |
| CCC(CO)NC[C@H]1O[C@H](CO)[C@@H](O)[C@@H]1O (stereo partly drawn) | 90% | 36% |  |
| OC[C@H]1O[C@H](CNC2CCC2)[C@@H](O)[C@@H]1O | 43% | 54% | IC50 (Pyruvate kinase): 4300 µM |
| OC[C@@H](Cc1ccccc1)NC[C@H]1O[C@H](CO)[C@@H](O)[C@@H]1O | 97% | 77% |  |
| Cc1ccccc1CNC[C@H]1O[C@H](CO)[C@@H](O)[C@@H]1O | 100% | 68% |  |
| O=C(Nc1ccccc1)[C@H]1O[C@H](CNCc2ccc(Cl)c(Cl)c2)[C@@H](O)[C@@H]1O |  |  | Activity [3]: 5.5% |
| CC(C)[C@@H](C)NC[C@H]1O[C@H](CO)[C@@H](O)[C@@H]1O | 86% | 51% |  |
| OC[C@H]1O[C@H](CNCc2ccc(Cl)cc2)[C@@H](O)[C@@H]1O | 81% | 65% |  |

| Structure (SMILES) | Activity [1] | Activity [2] | further results |
| --- | --- | --- | --- |
| OC[C@H]1O[C@H](CNC2Cc3ccccc3C2)[C@@H](O)[C@@H]1O | 49% | 33% |  |
| CC(NC[C@H]1O[C@H](CO)[C@@H](O)[C@@H]1O)C(O)c1ccccc1 (stereo partly drawn) | 80% | 64% |  |
| OC[C@H]1O[C@H](CNCc2ccc(Cl)cc2Cl)[C@@H](O)[C@@H]1O |  | 58% |  |
| O=C(Nc1ccccc1)[C@H]1O[C@H](CNC2CCCCCC2)[C@@H](O)[C@@H]1O | 24.8% |  |  |
| COc1ccc([C@@H](C)NC[C@H]2O[C@H](CO)[C@@H](O)[C@@H]2O)cc1 | 25% |  | IC50 (Pyruvate kinase): 900 µM |
| OC[C@H]1O[C@H](CNC2CCCCC2)[C@@H](O)[C@@H]1O | 83% | 69% |  |
| Cc1ccc(CNC[C@H]2O[C@H](CO)[C@@H](O)[C@@H]2O)cc1 | 90% | 73% |  |
| O=C(NCc1ccccc1)[C@H]1O[C@H](CNCc2ccc(Cl)c(Cl)c2)[C@@H](O)[C@@H]1O |  |  | Activity [3]: 4% |
| OC[C@H]1O[C@H](CN[C@H]2c3ccccc3C[C@H]2O)[C@@H](O)[C@@H]1O | 103% | 52% |  |
| O=C(Nc1cccc([N+](=O)[O-])c1)[C@H]1O[C@H](CNCc2ccc(Cl)c(Cl)c2)[C@@H](O)[C@@H]1O |  |  | Activity [3]: 1.7% |
| CC(C)CCC(C)NC[C@H]1O[C@H](CO)[C@@H](O)[C@@H]1O (stereo partly drawn) | 115% | 44% |  |
| OC[C@H]1O[C@H](CN[C@@H]2C[C@@H]3CC[C@@H]2C3)[C@@H](O)[C@@H]1O | 47% |  |  |
| O=C(NCc1ccc(Cl)c(Cl)c1)[C@H]1O[C@H](CNC2CCCCCC2)[C@@H](O)[C@@H]1O |  |  | Activity [3]: 0.4%; IC50 [4]: 49 µM |
| COC[C@H](C)NC[C@H]1O[C@H](CO)[C@@H](O)[C@@H]1O | 82% | 35% |  |
| OC[C@H]1O[C@H](CNC(c2ccccc2)c2ccccc2)[C@@H](O)[C@@H]1O | 89% | 30% |  |
| OC[C@H]1O[C@H](CNC2CCCc3ccccc32)[C@@H](O)[C@@H]1O (stereo partly drawn) | 36% | 62% | IC50 (Pyruvate kinase): 1200 µM; EC50 (Trypanosoma brucei): 830 µM |
| OC[C@H]1O[C@H](CNCc2ccccc2Cl)[C@@H](O)[C@@H]1O | 71% | 65% |  |
| OCCC(NC[C@H]1O[C@H](CO)[C@@H](O)[C@@H]1O)c1ccccc1 (stereo partly drawn) | 85% | 47% |  |
| OC[C@H]1O[C@H](CNCc2ccc(-c3ccccc3)cc2)[C@@H](O)[C@@H]1O |  | 75% |  |
| OC[C@H]1O[C@H](CNCc2cccc(F)c2)[C@@H](O)[C@@H]1O | 100% | 57% |  |
| OC[C@H]1O[C@H](CNCc2cccc(C(F)(F)F)c2)[C@@H](O)[C@@H]1O | 105% | 46% |  |
